Assay results reported in ChEMBL document CHEMBL3588850, “Multivalent Amino Sugars to Recognize Different TAR RNA Conformations” (Medchemcomm, 2014).

Key:
[1] = system: Nucleic Acid; assay: Binding affinity to HIV1 TAR RNA U3 bulge mutant at assessed as association constant at pH 6.8 by ethidium bromide displacement assay based Scatchard analysis method; assay type: nucleic-acid assay; conditions: Human immunodeficiency virus 1
In short: (§1)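 Synthetic 2′-ACE-protected TAR RNA, deprotected, heated 98 °C 5 min, then ice-cooled 15 min. TAR RNA at 200 nM/strand with ethidium bromide 5 μM in 100 mM KCl, 10 mM SC, 0.5 mM EDTA, pH 6.8. Ligand added stepwise, ≤4% v/v. Excitation 545 nm, emission 580–660 nm, intensity at 610 nm normalized. IC50 from sigmoidal fit of fraction EtBr displaced vs log ligand; association constants from Scatchard analysis.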

[2] = system: Nucleic Acid; assay: Binding affinity to wild type HIV1 TAR RNA assessed as association constant at pH 6.8 by ethidium bromide displacement assay based Scatchard analysis method; assay type: nucleic-acid assay; conditions: Human immunodeficiency virus 1
In short: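 Ethidium bromide displacement: 5 μM EtBr with TAR RNA at 200 nM/strand (under 20% of EtBr bound) in 100 mM KCl, 10 mM SC, 0.5 mM EDTA, pH 6.8. Ligand added in concentrated aliquots, at most 4% v/v. Excitation 545 nm, emission 580–660 nm, intensity at 610 nm. Association constant obtained by Scatchard analysis of the titration data.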

[3] = biological target: Nucleic Acid; assay: Binding affinity to HIV1 TAR RNA bulgeless mutant at pH 6.8 by ethidium bromide displacement assay; assay type: nucleic-acid assay, Human immunodeficiency virus 1; in short: as §1
[4] = system: Nucleic Acid; assay: Binding affinity to HIV1 TAR RNA bulgeless tetraloop mutant assessed as association constant at pH 6.8 by ethidium bromide displacement assay based Scatchard analysis method; assay type: nucleic-acid assay; conditions: Human immunodeficiency virus 1; in short: as §1
[5] = system: Nucleic Acid; assay: Binding affinity to HIV1 TAR RNA tetraloop mutant assessed as association constant at pH 6.8 by ethidium bromide displacement assay based Scatchard analysis method; assay type: nucleic-acid assay; conditions: Human immunodeficiency virus 1; in short: as §1
[6] = biological target: Nucleic Acid; assay: Binding affinity to wild type HIV1 TAR RNA at pH 6.8 by ethidium bromide displacement assay; assay type: nucleic-acid assay, Human immunodeficiency virus 1
In short: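 TAR RNA (200 nM/strand) and EtBr (5 μM) in 100 mM KCl, 10 mM SC, 0.5 mM EDTA, pH 6.8, titrated with ligand aliquots (at most 4% v/v). Fluorescence excited at 545 nm and read at 610 nm. IC50 is the ligand concentration that displaces 50% of EtBr, taken from a sigmoidal fit of fraction displaced versus log ligand concentration.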

[7] = biological target: Nucleic Acid; assay: Binding affinity to HIV1 TAR RNA bulgeless tetraloop mutant at pH 6.8 by ethidium bromide displacement assay; assay type: nucleic-acid assay, Human immunodeficiency virus 1; in short: as §1
[8] = system: Nucleic Acid; assay: Binding affinity to HIV1 TAR RNA bulgeless mutant assessed as association constant at pH 6.8 by ethidium bromide displacement assay based Scatchard analysis method; assay type: nucleic-acid assay; conditions: Human immunodeficiency virus 1; in short: as §1
[9] = biological target: Nucleic Acid; assay: Binding affinity to HIV1 TAR RNA U3 bulge mutant at pH 6.8 by ethidium bromide displacement assay; assay type: nucleic-acid assay, Human immunodeficiency virus 1; in short: as §1
[10] = biological target: Nucleic Acid; assay: Binding affinity to HIV1 TAR RNA tetraloop mutant at pH 6.8 by ethidium bromide displacement assay; assay type: nucleic-acid assay, Human immunodeficiency virus 1; in short: as §1

Compound | K [1] | K [2] | IC50 [3] | K [4] | K [5] | IC50 [6] | IC50 [7] | K [8] | IC50 [9] | IC50 [10]
C/C(CCc1cn(C[C@H]2O[C@@H](O[C@@H]3[C@@H](O)[C@H](N)C[C@H](N)[C@H]3O[C@H]3O[C@H](CN)[C@@H](O)[C@H](O)[C@H]3N)[C@H](O)[C@@H]2O[C@H]2O[C@@H](CN)[C@@H](O)[C@H](O)[C@H]2N)nn1)=C(/C)CCc1cn(C[C@H]2O[C@@H](O[C@@H]3[C@@H](O)[C@H](N)C[C@H](N)[C@H]3O[C@H]3O[C@H](CN)[C@@H](O)[C@H](O)[C@H]3N)[C@H](O)[C@@H]2O[C@H]2O[C@@H](CN)[C@@H](O)[C@H](O)[C@H]2N)nn1 | 2.6 ×10⁶ /M | 1.1 ×10⁷ /M | 142 nM | 2.8 ×10⁷ /M | 3.5 ×10⁶ /M | 146 nM | 162 nM | 3.6 ×10⁷ /M | 338 nM | 210 nM
NC[C@@H]1O[C@H](O[C@H]2[C@@H](O)[C@H](O[C@@H]3[C@@H](O)[C@H](N)C[C@H](N)[C@H]3O[C@H]3O[C@H](CN)[C@@H](O)[C@H](O)[C@H]3N)O[C@@H]2Cn2cc(CCCc3cn(C[C@H]4O[C@@H](O[C@@H]5[C@@H](O)[C@H](N)C[C@H](N)[C@H]5O[C@H]5O[C@H](CN)[C@@H](O)[C@H](O)[C@H]5N)[C@H](O)[C@@H]4O[C@H]4O[C@@H](CN)[C@@H](O)[C@H](O)[C@H]4N)nn3)nn2)[C@H](N)[C@@H](O)[C@@H]1O | 6.9 ×10⁶ /M | 7.1 ×10⁷ /M | 134 nM | 7.5 ×10⁷ /M | 1.4 ×10⁷ /M | 118 nM | 146 nM | 8.9 ×10⁷ /M | 224 nM | 190 nM
NC[C@@H]1O[C@H](O[C@H]2[C@@H](O)[C@H](O[C@@H]3[C@@H](O)[C@H](N)C[C@H](N)[C@H]3O[C@H]3O[C@H](CN)[C@@H](O)[C@H](O)[C@H]3N)O[C@@H]2Cn2cc(CCCCc3cn(C[C@H]4O[C@@H](O[C@@H]5[C@@H](O)[C@H](N)C[C@H](N)[C@H]5O[C@H]5O[C@H](CN)[C@@H](O)[C@H](O)[C@H]5N)[C@H](O)[C@@H]4O[C@H]4O[C@@H](CN)[C@@H](O)[C@H](O)[C@H]4N)nn3)nn2)[C@H](N)[C@@H](O)[C@@H]1O | 2.1 ×10⁶ /M | 2.6 ×10⁷ /M | 160 nM | 1.2 ×10⁷ /M | – | 144 nM | 216 nM | 2.2 ×10⁷ /M | 278 nM | 278 nM
NC[C@@H]1O[C@H](O[C@H]2[C@@H](O)[C@H](O[C@@H]3[C@@H](O)[C@H](N)C[C@H](N)[C@H]3O[C@H]3O[C@H](CN)[C@@H](O)[C@H](O)[C@H]3N)O[C@@H]2Cn2cc(COCCCCCCCCCCCCOCc3cn(C[C@H]4O[C@@H](O[C@@H]5[C@@H](O)[C@H](N)C[C@H](N)[C@H]5O[C@H]5O[C@H](CN)[C@@H](O)[C@H](O)[C@H]5N)[C@H](O)[C@@H]4O[C@H]4O[C@@H](CN)[C@@H](O)[C@H](O)[C@H]4N)nn3)nn2)[C@H](N)[C@@H](O)[C@@H]1O | 1.5 ×10⁶ /M | 2.5 ×10⁷ /M | – | 2.7 ×10⁷ /M | 2 ×10⁶ /M | 144 nM | 158 nM | 4.4 ×10⁷ /M | 326 nM | 300 nM
NC[C@@H]1O[C@H](O[C@H]2[C@@H](O)[C@H](O[C@@H]3[C@@H](O)[C@H](N)C[C@H](N)[C@H]3O[C@H]3O[C@H](CN)[C@@H](O)[C@H](O)[C@H]3N)O[C@@H]2Cn2cc(-c3ccc(-c4cn(C[C@H]5O[C@@H](O[C@@H]6[C@@H](O)[C@H](N)C[C@H](N)[C@H]6O[C@H]6O[C@H](CN)[C@@H](O)[C@H](O)[C@H]6N)[C@H](O)[C@@H]5O[C@H]5O[C@@H](CN)[C@@H](O)[C@H](O)[C@H]5N)nn4)cc3)nn2)[C@H](N)[C@@H](O)[C@@H]1O | – | 1.5 ×10⁸ /M | – | – | – | 150 nM | – | – | – | –
